Measured values from ChEMBL document CHEMBL1759837, “Studies on chemical modification and biology of a natural product, gambogic acid (III): determination of the essential pharmacophore for biological activity” (Eur J Med Chem, 2011).

Legend:
Assay type in all cases: functional, cell-based
SMMC-7721 = experiment: Antiproliferative activity against human SMMC7721 cells after 24 hrs by MTT assay; settings: SMMC-7721, 24 h
How it was run: (§1)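 Cells grown at 37 °C in humidified 5% CO2 with benzylpenicillin and streptomycin. Compounds came from 0.01 mol/L DMSO stocks and were tested at eight two-fold dilutions in triplicate, with medium-only controls, for 24 h. MTT absorbance was read at 570 nm. Survival = A_treatment/A_control × 100. IC50 is the concentration giving 50% viability inhibition, as the mean of two separate experiments.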

HepG2 = experiment: Antiproliferative activity against human HepG2 cells after 24 hrs by MTT assay; settings: HepG2, 24 h
How it was run: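 Tetrazolium MTT viability test; cells exposed to compound 24 h, absorbance read at 570 nm. Survival ratio = A treated / A control × 100%; IC50 is the concentration giving 50% loss of viability. Eight concentrations in two-fold dilutions, triplicate wells, mean of two separate experiments. Compounds dissolved in DMSO (0.01 mol/L stock); control wells received medium only.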

BGC-823 = experiment: Antiproliferative activity against human BGC823 cells after 24 hrs by MTT assay; settings: BGC-823, 24 h; how it was run: as §1
MCF7 = experiment: Antiproliferative activity against human MCF7 cells after 24 hrs by MTT assay; settings: MCF7, 24 h; how it was run: as §1

SMILES | IC50 (SMMC-7721) | IC50 (HepG2) | IC50 (BGC-823) | IC50 (MCF7)
CC(C)=CCC12OC(C)(C)C3CC(C=C4C(=O)c5cccc(O)c5OC431)C2=O (stereo not drawn) | 11.7 µM | 14.3 µM | 19.3 µM | 19.4 µM
CC(C)=CCC12OC(C)(C)C3CC(C=C4C(=O)c5cc(O)ccc5OC431)C2=O (stereo not drawn) | 20 µM | 12.3 µM | 32.5 µM | 20.6 µM
